# Data as given in paper PMC3031448 (Journal of natural products, 2009).
# Columns and labels:
# [1] = tested on: PANC-1 human pancreatic carcinoma cells; assay: Cell cycle analysis by flow cytometry; format: cell-based; conditions: PANC-1, 24 h, doses ≤ 46.5 μM
# [2] = tested on: DNA; assay: Ethidium bromide displacement; format: binding
# [3] = tested on: Candida albicans 44506; assay: Antimicrobial broth dilution assay, C. albicans; format: cell-based
# In short: (§1)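 Broth microdilution in microtiter format at 37 °C against the ATCC strains, with MIC as the read-out. C. albicans was grown in Sabouraud dextrose broth; MRSA and P. aeruginosa were grown in cation-supplemented Mueller-Hinton broth.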
# [4] = tested on: methicillin-resistant Staphylococcus aureus 700787; assay: Antimicrobial broth dilution assay, MRSA; format: cell-based; conditions: methicillin-resistant Staphylococcous aureus
# In short: as §1
# [5] = tested on: Pseudomonas aeruginosa 27853; assay: Antimicrobial broth dilution assay, P. aeruginosa; format: cell-based
# In short: as §1
# [6] = Solubility; format: physicochemical; conditions: three physiologically relevant pH levels
# [7] = Plasma protein binding; format: in vitro ADME; conditions: both test concentrations
# [8] = Plasma stability, human; format: in vitro ADME; conditions: 3 h, both test concentrations
# [9] = Plasma stability, mouse; format: in vitro ADME; conditions: 3 h, both test concentrations
smiles,measurement,setting,value
"CC(=O)N(C)CCc1cc(Br)c(OCCCNc2ncn(C)c3ncnc2-3)c(Br)c1 [Aphrocallistin, aphrocallistin]",cell cycle arrest,[1],induce G1 cell cycle arrest
same,cell cycle arrest,[1]; listed as aphrocallistin,significant cell cycle arrest at G1
same,displacement of ethidium bromide (direct DNA binding),[2],no displacement of ethidium bromide was observed
same,antimicrobial activity,[3],did not show significant inhibition
same,antimicrobial activity,[4],did not show significant inhibition
same,antimicrobial activity,[5],did not show significant inhibition
same,solubility,[6],high
same,protein binding,[7],moderate protein binding
same,plasma stability,[8],excellent stability
same,plasma stability,[9],excellent stability
